Measurements: ChEMBL document CHEMBL1772969, “Synthesis, structure-activity relationship, and antimalarial activity of ureas and thioureas of 15-membered azalides” (J Med Chem, 2011)
In brackets after ≈: the same amount, converted by molar mass. Activity calls are given as the source filed them. No cut-off for these calls is given here.

Tests used:
[1] = Blood clearance in Sprague-Dawley rat at 10 mg/kg, iv and 30 mg/kg, po; assay type: ADME, organism-based; conditions: whole blood
Method in brief: (§1)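 Male Sprague-Dawley rats (250–300 g), crossover design. Dosed 10 mg/kg iv, then 2-day washout, then 30 mg/kg oral (free base equivalent), formulated in 1%/20% Encapsin (w/v) and saline. Blood sampled up to 24 h and analysed by LC-MS/MS. Clearance and terminal-phase Vd based on blood concentration.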

Plasmodium falciparum [2] = assay: Ratio of compound IC50 to Azithromycin IC50 for Plasmodium falciparum; assay type: functional
HepG2 = assay: Cytotoxicity against human HepG2 cells after 1 to 4 hrs by MTS assay; assay type: cell-based
Method in brief: (§2)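 HepG2 and THP-1 cells grown in RPMI 1640 with 10% FBS at 37 °C, 5% CO₂, and passaged twice weekly. Compounds applied as continuous exposure. Viability read by MTS reagent, 1–4 h incubation, absorbance at 490 nm; IC₅₀ derived.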

Plasmodium berghei [3] = assay: Antiplasmodial activity against Plasmodium berghei KBG-173 infected in sc dosed mouse administered bid for 3 days; assay type: functional
Method in brief: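 Male mice (24-30 g) were infected ip with 5 × 10⁶ P. berghei KBG-173-infected erythrocytes. Drug suspended in palm/peanut oil was given sc twice daily on days 3-5 post-infection at 160, 40 or 10 mg/kg per dose, 0.01 mL/g, in groups of 4-5. Blood films were taken day 6, then biweekly to day 31. Mice smear-negative on day 31 were counted cured. CD50 is the daily dose curing 50%.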

[4] = Oral bioavailability in Sprague-Dawley rat at 30 mg/kg; assay type: ADME, organism-based; conditions: in vivo; method in brief: as §1
Plasmodium falciparum [5] = assay: Antimalarial activity against chloroquine/pyrimethamine-resistant Plasmodium falciparum W2 after 48 hrs by [3H]hypoxanthine incorporation assay; assay type: functional, organism-based
Method in brief: (§3)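 [3H]hypoxanthine incorporation assay (Desjardins method, Milhous modification) with 48 h drug exposure. Compounds and controls were 2-fold diluted across 11 concentrations. IC50 was fitted by nonlinear logistic dose-response. Values are averaged where multiple results were generated, with relative errors usually <30%.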

[6] = Half life in mouse liver microsomes at 1 uM by LCMS analysis; assay type: ADME, Microsome
Method in brief: (§4)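 Compound at 1 μM final with 0.5 mg/mL pooled human or mouse liver microsomes, 1.3 mM NADP, 3.3 mM MgCl₂, 0.1 M PBS pH 7.4. Reaction started with 1 U/mL G6PD, shaken at 37 °C. Aliquots quenched with cold acetonitrile at 0, 10, 20, 30 and 60 min and quantified by LCMS. t₁/₂ taken from log plot of total ion chromatogram area remaining.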

[7] = Half life in Sprague-Dawley rat at 10 mg/kg, iv and 30 mg/kg, po; assay type: ADME, organism-based; conditions: in vivo; method in brief: as §1
Plasmodium falciparum [8] = assay: Antimalarial activity against Plasmodium falciparum after 68 hrs; assay type: functional, organism-based
Plasmodium falciparum [9] = assay: Antimalarial activity against chloroquine-sensitive Plasmodium falciparum D6 after 48 hrs by [3H]hypoxanthine incorporation assay; assay type: functional, organism-based; method in brief: as §3
Plasmodium berghei [10] = assay: Antiplasmodial activity against Plasmodium berghei KBG-173 infected in mouse assessed as mouse without parasitemia at 960 mg/kg, sc bid for 3 days measured on day 31; assay type: functional, organism-based; parameters: dose 960 mg/kg
Method in brief: (§5)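 P. berghei KBG-173: 5 × 10⁶ infected erythrocytes injected intraperitoneally into male mice (24–30 g); parasitemia 1.0–3.7% by day 3. Oil suspension given subcutaneously twice daily at 160, 40 or 10 mg/kg on days 3–5 postinfection (totals 960/240/60 mg/kg); 4–5 mice per group. Blood films on day 6, then biweekly to day 31; film-negative on day 31 counted as cured.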

Plasmodium berghei [11] = assay: Antiplasmodial activity against Plasmodium berghei KBG-173 infected in mouse assessed as mouse without parasitemia at 240 mg/kg, sc bid for 3 days measured on day 31; assay type: functional, organism-based; parameters: dose 240 mg/kg; method in brief: as §5
[12] = Half life in human liver microsomes at 1 uM by LCMS analysis; assay type: ADME, Microsome; method in brief: as §4
THP-1 = assay: Cytotoxicity against human THP1 cells after 1 to 4 hrs by MTS assay; assay type: cell-based; method in brief: as §2
[13] = Apparent volume of distribution during terminal phase in Sprague-Dawley rat at 10 mg/kg, iv and 30 mg/kg, po; assay type: ADME, organism-based; conditions: in vivo, read-out: Vz/F; method in brief: as §1
Plasmodium falciparum [14] = assay: Antimalarial activity against multidrug-resistant Plasmodium falciparum TM91C235 after 48 hrs by [3H]hypoxanthine incorporation assay; assay type: functional, organism-based; method in brief: as §3
Plasmodium berghei [15] = assay: Antiplasmodial activity against Plasmodium berghei KBG-173 infected in mouse assessed as mouse without parasitemia at 60 mg/kg, sc bid for 3 days measured on day 31; assay type: functional, organism-based; parameters: dose 60 mg/kg; method in brief: as §5

SMILES | clearance [1] [mL/min/kg] | Ratio IC50 (Plasmodium falciparum [2]) | IC50 (HepG2) [µM] | CD50 (Plasmodium berghei [3]) [mg/kg] | bioavailability [4] [%] | IC50 (Plasmodium falciparum [5]) [µM] | half-life at 1 µM [6] [h] | half-life [7] [h] | IC50 (Plasmodium falciparum [8]) [µg/mL] | IC50 (Plasmodium falciparum [9]) [µM] | Activity (Plasmodium berghei [10]) | Activity (Plasmodium berghei [11]) | half-life at 1 µM [12] [h] | IC50 (THP-1) [µM] | Vd/F [13] [L/kg] | IC50 (Plasmodium falciparum [14]) [µM] | Activity (Plasmodium berghei [15])
CC[C@H]1OC(=O)[C@H](C)[C@@H](O[C@H]2C[C@@](C)(OC)[C@@H](O)[C@H](C)O2)[C@H](C)[C@@H](O[C@@H]2O[C@H](C)C[C@H](N(C)C)[C@H]2O)[C@](C)(O)C[C@@H](C)CN(C)[C@H](C)[C@@H](O)[C@]1(C)O [AZITHROMYCIN] | 11 | 88 | > 50 | 50 | 33 | 2.29 | > 2 | 24 | 0.5 (≈ 0.668 µM) | 1.04 | Active | Active | > 2 | > 50 | 20 | 2.11 | –
CC[C@H]1OC(=O)[C@H](C)[C@@H](O[C@H]2C[C@@](C)(OC)[C@@H](O)[C@H](C)O2)[C@H](C)[C@@H](O[C@@H]2O[C@H](C)C[C@H](N(C)C)[C@H]2O)[C@](C)(O)C[C@@H](C)CN(CCCNC(=O)NC(C)c2cccc3ccccc23)[C@H](C)[C@@H](O)[C@]1(C)O (stereo partly specified) | – | – | > 50 | 397.5 | – | 0.106 | > 2 | – | – | 0.292 | Active | inactive | > 2 | 46 | – | 0.107 | –
CC[C@H]1OC(=O)[C@H](C)[C@@H](O[C@H]2C[C@@](C)(OC)[C@@H](O)[C@H](C)O2)[C@H](C)[C@@H](O[C@@H]2O[C@H](C)C[C@H](N(C)C)[C@H]2O)[C@](C)(O)C[C@@H](C)CN(CCCN(CCC#N)C(=S)NCCCc2ccccc2)[C@H](C)[C@@H](O)[C@]1(C)O | 24.5 | – | 9 | 800 | 21 | 0.088 | > 2 | 15.2 | – | 0.179 | – | inactive | > 2 | 5 | 31.7 | 0.062 | inactive
CC[C@H]1OC(=O)[C@H](C)[C@@H](O[C@H]2C[C@@](C)(OC)[C@@H](O)[C@H](C)O2)[C@H](C)[C@@H](O[C@@H]2O[C@H](C)C[C@H](N(C)C)[C@H]2O)[C@](C)(O)C[C@@H](C)CN(CCCN(CCC#N)C(=S)NCCc2ccccc2)[C@H](C)[C@@H](O)[C@]1(C)O | – | – | 13 | >960 | – | 0.051 | > 2 | – | – | 0.088 | inactive | – | 1.72 | 6 | – | 0.048 | inactive
CC[C@H]1OC(=O)[C@H](C)[C@@H](O[C@H]2C[C@@](C)(OC)[C@@H](O)[C@H](C)O2)[C@H](C)[C@@H](O[C@@H]2O[C@H](C)C[C@H](N(C)C)[C@H]2O)[C@](C)(O)C[C@@H](C)CN(CCCN(CCC#N)C(=O)Nc2ccc(Cl)cc2Cl)[C@H](C)[C@@H](O)[C@]1(C)O | 7.7 | – | 22 | 420 | 18.4 | 0.199 | > 2 | 41.5 | – | 0.229 | Active | – | > 2 | 15 | 23.3 | 0.123 | –
CC[C@H]1OC(=O)[C@H](C)[C@@H](O[C@H]2C[C@@](C)(OC)[C@@H](O)[C@H](C)O2)[C@H](C)[C@@H](O[C@@H]2O[C@H](C)C[C@H](N(C)C)[C@H]2O)[C@](C)(O)C[C@@H](C)CN(CCCNC(=S)NCCCc2ccccc2)[C@H](C)[C@@H](O)[C@]1(C)O | 2.3 | – | 22 | 780 | 1.3 | 0.085 | > 2 | 13.4 | – | 0.107 | – | – | > 2 | 15 | 2.6 | 0.082 | inactive
